From ChEMBL document CHEMBL2202974 (J Med Chem, 2011)

Key:
[1] = Fraction unbound in monkey plasma; type: ADME, cell-free, Macaca mulatta; conditions: rhesus monkey
Outline: (§1)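 Plasma free fraction of the radioligand measured in vitro. Monkey: 3 samples from each of two monkeys (n = 6). Human: pooled plasma, three samples from each of two subjects.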

[2] = Drug uptake in SB612111-pretreated monkey lateral temporal cortex at 4.92 to 6.6 mCi, iv administered at 10 mins post SB612111-treatment measured from 10 to 120 mins by PET imaging analysis; type: ADME, organism-based, Macaca mulatta; conditions: rhesus monkey, in vivo
[3] = Drug uptake in monkey hypothalamus at 4.92 to 6.6 mCi, iv administered as bolus dose measured up to 20 mins by PET imaging analysis; type: ADME, organism-based, Macaca mulatta; conditions: rhesus monkey, in vivo
[4] = Drug uptake in SB612111-pretreated monkey lateral temporal cortex at 4.92 to 6.6 mCi, iv administered at 10 mins post SB612111-treatment measured within 10 mins by PET imaging analysis; type: ADME, organism-based, Macaca mulatta; conditions: rhesus monkey, in vivo
Brain [5] = assay: Drug uptake in NOP knockout mouse brain at 0.6 nM after 120 mins by autoradiographic analysis; type: ADME, tissue-based
Plasma [6] = assay: Drug metabolism in SB612111-pretreated monkey plasma assessed as radiometabolite formation at 4.9 to 6.6 mCi, iv administered as bolus dose 10 mins post SB612111-treatment up to 100 mins; type: ADME, organism-based, Macaca mulatta; conditions: rhesus monkey, in vivo
[7] = Drug uptake in monkey cerebellum at 4.92 to 6.6 mCi, iv administered as bolus dose measured at 120 mins by PET imaging analysis; type: ADME, organism-based, Macaca mulatta; conditions: rhesus monkey, in vivo, 2 h
[8] = Chemical stability of the compound in sodium phosphate buffer after 2 hrs at pH 7.4; type: physicochemical; conditions: read-out: Stability
[9] = Drug uptake in monkey amygdala at 6.2 mCi, iv administered as bolus dose followed by naloxone-treatment at 37 mins measured at 120 mins by PET imaging analysis; type: ADME, organism-based, Macaca mulatta; conditions: rhesus monkey, in vivo, 2 h
Outline: (§2)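 Anesthetised rhesus monkey given iv bolus of radioligand; a high dose of naloxone was given at 37 min after radioligand. PET regional time-activity curves were expressed as %SUV.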

[10] = Drug uptake in monkey hypothalamus at 4.92 to 6.6 mCi, iv administered as bolus dose measured at 120 mins by PET imaging analysis; type: ADME, organism-based, Macaca mulatta; conditions: rhesus monkey, in vivo, 2 h
[11] = Drug uptake in monkey cerebellum at 4.92 to 6.6 mCi, iv administered as bolus dose measured up to 20 mins by PET imaging analysis; type: ADME, organism-based, Macaca mulatta; conditions: rhesus monkey, in vivo
[12] = Drug uptake in monkey lateral temporal cortex at 4.92 to 6.6 mCi, iv administered as bolus dose measured up to 20 mins by PET imaging analysis; type: ADME, organism-based, Macaca mulatta; conditions: rhesus monkey, in vivo
[13] = Fraction unbound in human plasma; type: ADME, cell-free; outline: as §1
[14] = Drug uptake in monkey caudate at 6.2 mCi, iv administered as bolus dose followed by naloxone-treatment at 37 mins measured at 120 mins by PET imaging analysis; type: ADME, organism-based, Macaca mulatta, Caudate nucleus; conditions: rhesus monkey, in vivo, 2 h; outline: as §2
[15] = Drug uptake in monkey hypothalamus at 6.2 mCi, iv administered as bolus dose followed by SB612111-treatment at 40 mins measured at 100 mins by PET imaging analysis; type: ADME, organism-based, Macaca mulatta; conditions: rhesus monkey, in vivo
Outline: (§3)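 Anesthetised rhesus monkey given iv bolus of radioligand; the NOP antagonist was given at 40 min after radioligand to test displacement. PET regional time-activity curves were expressed as %SUV.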

Brain [16] = assay: Drug uptake in 129/S6 mouse brain at 0.6 nM after 120 mins by autoradiographic analysis; type: ADME, tissue-based
[17] = Drug uptake in monkey lateral temporal cortex at 6.2 mCi, iv administered as bolus dose followed by SB612111-treatment at 40 mins measured at 100 mins by PET imaging analysis; type: ADME, organism-based, Macaca mulatta; conditions: rhesus monkey, in vivo; outline: as §3
[18] = Drug uptake in monkey amygdala at 4.92 to 6.6 mCi, iv administered as bolus dose measured up to 20 mins by PET imaging analysis; type: ADME, organism-based, Macaca mulatta; conditions: rhesus monkey, in vivo
Plasma [19] = assay: Metabolic stability in SB612111-pretreated monkey plasma at 4.9 to 6.6 mCi, iv administered as bolus dose 10 mins post SB612111-treatment up to 100 mins; type: ADME, organism-based, Macaca mulatta; conditions: rhesus monkey, in vivo
Outline: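 Preblock scans were run in the same anesthetized (ketamine, isoflurane) rhesus monkeys about 3 h after the baseline scan. Plasma was extracted into acetonitrile, and the supernatant was analysed by HPLC to give the percentage of radioactivity present as unchanged radioligand over time.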

[20] = Drug uptake in monkey hypothalamus at 6.2 mCi, iv administered as bolus dose followed by naloxone-treatment at 37 mins measured at 120 mins by PET imaging analysis; type: ADME, organism-based, Macaca mulatta; conditions: rhesus monkey, in vivo, 2 h; outline: as §2
[21] = Drug uptake in SB612111-pretreated monkey cerebellum at 4.92 to 6.6 mCi, iv administered at 10 mins post SB612111-treatment measured from 10 to 120 mins by PET imaging analysis; type: ADME, organism-based, Macaca mulatta; conditions: rhesus monkey, in vivo
[22] = Drug uptake in SB612111-pretreated monkey amygdala at 4.92 to 6.6 mCi, iv administered at 10 mins post SB612111-treatment measured within 10 mins by PET imaging analysis; type: ADME, organism-based, Macaca mulatta; conditions: rhesus monkey, in vivo
[23] = Drug uptake in monkey amygdala at 6.2 mCi, iv administered as bolus dose followed by SB612111-treatment at 40 mins measured at 100 mins by PET imaging analysis; type: ADME, organism-based, Macaca mulatta; conditions: rhesus monkey, in vivo; outline: as §3
[24] = Metabolic stability in monkey plasma for 0.5 hrs; type: ADME, cell-free, Macaca mulatta; conditions: rhesus monkey, read-out: Stability
Outline: (§4)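 The [11C]-labelled radioligand was incubated in vitro in monkey whole blood or monkey plasma for 0.5 h at room temperature. Stability was expressed as the percentage of radioactivity remaining as unchanged radioligand (n = 6).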

[25] = Drug uptake in SB612111-pretreated monkey caudate at 4.92 to 6.6 mCi, iv administered at 10 mins post SB612111-treatment measured within 10 mins by PET imaging analysis; type: ADME, organism-based, Macaca mulatta, Caudate nucleus; conditions: rhesus monkey, in vivo
[26] = Drug uptake in monkey caudate at 4.92 to 6.6 mCi, iv administered as bolus dose measured at 120 mins by PET imaging analysis; type: ADME, organism-based, Macaca mulatta, Caudate nucleus; conditions: rhesus monkey, in vivo, 2 h
[27] = Drug uptake in SB612111-pretreated monkey cerebellum at 4.92 to 6.6 mCi, iv administered at 10 mins post SB612111-treatment measured within 10 mins by PET imaging analysis; type: ADME, organism-based, Macaca mulatta; conditions: rhesus monkey, in vivo
[28] = Metabolic stability in monkey plasma at 4.9 to 6.6 mCi, iv administered as bolus dose up to 100 mins; type: ADME, organism-based, Macaca mulatta; conditions: rhesus monkey, read-out: Stability
Outline: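 For baseline scans, male rhesus monkeys were immobilized with ketamine and kept under 1–3% isoflurane. Plasma sampled during the scan was extracted into acetonitrile, and the supernatant was analysed by HPLC for the parent fraction.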

[29] = Drug uptake in monkey cerebellum at 6.2 mCi, iv administered as bolus dose followed by naloxone-treatment at 37 mins measured at 120 mins by PET imaging analysis; type: ADME, organism-based, Macaca mulatta; conditions: rhesus monkey, in vivo, 2 h; outline: as §2
[30] = Drug uptake in monkey lateral temporal cortex at 6.2 mCi, iv administered as bolus dose followed by naloxone-treatment at 37 mins measured at 120 mins by PET imaging analysis; type: ADME, organism-based, Macaca mulatta; conditions: rhesus monkey, in vivo, 2 h; outline: as §2
[31] = Drug uptake in monkey lateral temporal cortex at 4.92 to 6.6 mCi, iv administered as bolus dose measured at 120 mins by PET imaging analysis; type: ADME, organism-based, Macaca mulatta; conditions: rhesus monkey, in vivo, 2 h
[32] = Drug uptake in monkey caudate at 4.92 to 6.6 mCi, iv administered as bolus dose measured up to 20 mins by PET imaging analysis; type: ADME, organism-based, Macaca mulatta, Caudate nucleus; conditions: rhesus monkey, in vivo
[33] = Drug uptake in monkey cerebellum at 6.2 mCi, iv administered as bolus dose followed by SB612111-treatment at 40 mins measured at 100 mins by PET imaging analysis; type: ADME, organism-based, Macaca mulatta; conditions: rhesus monkey, in vivo; outline: as §3
[34] = Drug uptake in monkey amygdala at 4.92 to 6.6 mCi, iv administered as bolus dose measured at 120 mins by PET imaging analysis; type: ADME, organism-based, Macaca mulatta; conditions: rhesus monkey, in vivo, 2 h
[35] = Drug uptake in monkey caudate at 6.2 mCi, iv administered as bolus dose followed by SB612111-treatment at 40 mins measured at 100 mins by PET imaging analysis; type: ADME, organism-based, Macaca mulatta, Caudate nucleus; conditions: rhesus monkey, in vivo; outline: as §3
[36] = Metabolic stability in monkey blood for 0.5 hrs; type: ADME, tissue-based, Macaca mulatta; conditions: rhesus monkey, read-out: Stability; outline: as §4
Plasma [37] = assay: Drug metabolism in monkey plasma assessed as radiometabolite formation at 4.9 to 6.6 mCi, iv administered as bolus dose up to 100 mins; type: ADME, organism-based, Macaca mulatta; conditions: rhesus monkey, in vivo
[38] = Drug uptake in SB612111-pretreated monkey caudate at 4.92 to 6.6 mCi, iv administered at 10 mins post SB612111-treatment measured from 10 to 120 mins by PET imaging analysis; type: ADME, organism-based, Macaca mulatta, Caudate nucleus; conditions: rhesus monkey, in vivo
[39] = Drug uptake in SB612111-pretreated monkey hypothalamus at 4.92 to 6.6 mCi, iv administered at 10 mins post SB612111-treatment measured within 10 mins by PET imaging analysis; type: ADME, organism-based, Macaca mulatta; conditions: rhesus monkey, in vivo
[40] = Drug uptake in SB612111-pretreated monkey amygdala at 4.92 to 6.6 mCi, iv administered at 10 mins post SB612111-treatment measured from 10 to 120 mins by PET imaging analysis; type: ADME, organism-based, Macaca mulatta; conditions: rhesus monkey, in vivo
[41] = Drug uptake in SB612111-pretreated monkey hypothalamus at 4.92 to 6.6 mCi, iv administered at 10 mins post SB612111-treatment measured from 10 to 120 mins by PET imaging analysis; type: ADME, organism-based, Macaca mulatta; conditions: rhesus monkey, in vivo

With `[11CH3]NC(=O)[C@@H](Cc1ccccc1F)CN1CCC2(CC1)OCCc1cc(F)sc12` the fraction unbound [1] was 0.113, the Drug uptake [2] was “Not Active” and the Drug uptake [3] was “Active”. The Drug uptake [4] was “Active”, the Drug uptake (Brain [5]) was “Not Active” and the Drug metabolism (Plasma [6]) was “Active”. For the same compound, the Drug uptake [7] was “Not Active”, the remaining at 2 h [8] was 98.9% and the Drug uptake [9] was “Not Active”. The Drug uptake [10] was “Not Active”, the Drug uptake [11] was “Active” and the Drug uptake [12] was “Active”. For the same compound, the fraction unbound [13] was 0.11, the Drug uptake [14] was “Not Active” and the Drug uptake [15] was “Not Active”. For the same compound, the Drug uptake (Brain [16]) was “Active”, the Drug uptake [17] was “Not Active” and the Drug uptake [18] was “Active”. The Stability (Plasma [19]) was 94.9%, the Drug uptake [20] was “Not Active” and the Drug uptake [21] was “Not Active”. For the same compound, the Drug uptake [22] was “Active”, the Drug uptake [23] was “Not Active” and the remaining at 0.5 h [24] was 99.9%. The Drug uptake [25] was “Active”, the Drug uptake [26] was “Not Active” and the Drug uptake [27] was “Active”. For the same compound, the remaining at 100 min [28] was 94.9%, the Drug uptake [29] was “Not Active” and the Drug uptake [30] was “Not Active”. The Drug uptake [31] was “Not Active”, the Drug uptake [32] was “Active” and the Drug uptake [33] was “Not Active”. For the same compound, the Drug uptake [34] was “Not Active”, the Drug uptake [35] was “Not Active” and the remaining at 0.5 h [36] was 100%. The Drug metabolism (Plasma [37]) was “Active”, the Drug uptake [38] was “Not Active” and the Drug uptake [39] was “Active”. For the same compound, the Drug uptake [40] was “Not Active” and the Drug uptake [41] was “Not Active”.
